Data taken from ChEMBL document CHEMBL4373680, “Small antibacterial molecules highly active against drug-resistant Staphylococcus aureus” (Medchemcomm, 2019).

Experiments:
[1] = Ratio of EC50 for dog MDCK cells to MIC for vancomycin-resistant Staphylococcus aureus clinical isolate 1; format: toxicity
Escherichia coli = assay: Antibacterial activity against Escherichia coli MTCC 443 after 24 hrs by tecan plate reader analysis; format: functional; settings: MTCC 443, 24 h
How it was run: (§1)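 Broth microdilution MIC. Glycerol stocks grown on MacConkey agar 24 h at 37 °C, then a single colony in nutrient broth 6 h to mid-log (~10⁸ CFU/mL). Cells diluted to 10⁵ CFU/mL in Mueller Hinton broth and added to two-fold compound dilutions. Incubated 24 h at 37 °C, OD600 read. Triplicate wells, experiment run twice.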

Staphylococcus aureus [2] = assay: Antibacterial activity against methicillin-resistant Staphylococcus aureus R3545 clinical isolate after 24 hrs by tecan plate reader analysis; format: functional; settings: R3545, 24 h
How it was run: (§2)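 Colony grown 24 h on NB agar at 37 °C, then 6 h in nutrient broth to mid-log (10⁸ CFU/mL by drop plating), diluted to 10⁵ CFU/mL in Mueller Hinton broth; added 9:1 to two-fold serial compound dilutions in MHB. Incubated 24 h, 37 °C; OD600 read. Triplicate per concentration, experiment run twice; MIC taken from the range of triplicate OD values.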

Staphylococcus aureus [3] = assay: Induction of membrane permeabilization in Staphylococcus aureus ATCC 33591 assessed as increase in fluorescence intensity measured upto 28 mins by propidium iodide staining based fluorescence spectroscopic technique; format: functional, organism-based
How it was run: (§3)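 Mid-log MRSA washed in 5 mM HEPES and resuspended in 1:1 HEPES (5 mM) and glucose (5 mM). Propidium iodide added at 10 µM final. Baseline fluorescence (ex 535/em 617 nm) read 4 min, compound in water added, read to 28 min. Water control; triplicates averaged.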

Staphylococcus aureus [4] = assay: Antibacterial activity against vancomycin-resistant Staphylococcus aureus clinical isolate 1 after 24 hrs by tecan plate reader analysis; format: functional; settings: clinical isolate 1, 24 h; how it was run: as §2
Staphylococcus aureus [5] = assay: Induction of membrane depolarization in Staphylococcus aureus R3545 assessed as increase in fluorescence intensity measured upto 28 mins by DiSC3 staining based fluorescence spectroscopic technique; format: functional, organism-based
How it was run: (§4)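 Mid-log MRSA washed in 5 mM HEPES pH 7.4 and resuspended in 1:1:1 HEPES (5 mM), glucose (5 mM) and KCl (100 mM). Loaded with DiSC3(5) at 2 µM final, 30 min in the dark. Baseline fluorescence (ex 622/em 670 nm) read 4 min, compound added, monitored to 28 min. Water control; triplicates averaged.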

[6] = Ratio of EC50 for human A549 cells to MIC for vancomycin-resistant Staphylococcus aureus clinical isolate 1; format: toxicity
Staphylococcus aureus [7] = assay: Bactericidal activity against planktonic phase of methicillin-resistant Staphylococcus aureus R3545 assessed as log reduction in bacterial colony forming units at 16 ug/ml incubated for 4 hrs followed by plating on agar plate for 24 hrs by time-kill kinetic assay; format: functional
How it was run: (§5)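 Time-kill: 6 h mid-log culture diluted to 10⁵ CFU/mL in MHB, incubated at 37 °C with compound at […]; 0.9% saline control. Aliquots at 1, 2, 4, 6, 8 and 12 h ten-fold diluted in saline, plated on NB agar 24 h at 37 °C; colonies counted, log scale.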

[8] = Ratio of EC50 for dog MDCK cells to MIC for vancomycin-resistant Staphylococcus aureus clinical isolate 2; format: toxicity
Pseudomonas aeruginosa = assay: Antibacterial activity against Pseudomonas aeruginosa MTCC 424 after 24 hrs by tecan plate reader analysis; format: functional; settings: MTCC 424, 24 h; how it was run: as §1
Staphylococcus aureus [9] = assay: Antibacterial activity against methicillin-resistant Staphylococcus aureus R3889 clinical isolate after 24 hrs by tecan plate reader analysis; format: functional; settings: R3889, 24 h; how it was run: as §2
Staphylococcus aureus [10] = assay: Induction of membrane permeabilization in Staphylococcus aureus R3545 assessed as increase in fluorescence intensity measured upto 28 mins by propidium iodide staining based fluorescence spectroscopic technique; format: functional, organism-based; how it was run: as §3
Staphylococcus aureus [11] = assay: Antibacterial activity against methicillin-resistant Staphylococcus aureus R3890 clinical isolate after 24 hrs by tecan plate reader analysis; format: functional; settings: R3890, 24 h; how it was run: as §2
Staphylococcus aureus [12] = assay: Bactericidal activity against planktonic phase of methicillin-resistant Staphylococcus aureus ATCC 33591 assessed as log reduction in bacterial colony forming units at 16 ug/ml incubated for 2 hrs followed by plating on agar plate for 24 hrs by time-kill kinetic assay; format: functional; how it was run: as §5
[13] = Selectivity index, ratio of HC50 for human erythrocytes to MIC for methicillin-resistant Staphylococcus aureus ATCC 33591; format: toxicity; settings: read-out: Selectivity Index
[14] = Hemolytic activity in human erythrocytes after 1 hr; format: ADME, cell-based, Erythrocyte
How it was run: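 Heparinized donor blood. Erythrocytes washed three times in PBS and resuspended to 5 vol%, then mixed 3:1 with compound serially diluted in water. Incubated 1 h at 37 °C and centrifuged. Supernatant A540 read; % hemolysis relative to water and 0.1 vol% Triton-X controls.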

MDCK = assay: Cytotoxicity against dog MDCK cells after 24 hrs by alamar blue assay; format: cell-based; settings: Canis lupus familiaris
How it was run: (§6)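 About 10⁴ cells/well in DMEM with 10% FBS. Medium replaced with two-fold compound dilutions and incubated 24 h at 37 °C, 5% CO₂. Alamar Blue added for a further 4 h, absorbance 570 nm (600 nm reference). Viability normalized to untreated and 0.1% Triton-X wells. Triplicates; sigmoidal fit gives the 50% viability concentration.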

Staphylococcus aureus [15] = assay: Bactericidal activity against planktonic phase of methicillin-resistant Staphylococcus aureus ATCC 33591 assessed as bacterial killing at 32 ug/ml incubated for 1 hr followed by plating on agar plate for 24 hrs by time-kill kinetic assay relative to control; format: functional; how it was run: as §5
[16] = Ratio of EC50 for human A549 cells to MIC for vancomycin-resistant Staphylococcus aureus clinical isolate 2; format: toxicity
A549 = assay: Cytotoxicity against human A549 cells after 24 hrs by alamar blue assay; format: cell-based; settings: A549, 24 h; how it was run: as §6
Klebsiella pneumoniae = assay: Antibacterial activity against Klebsiella pneumoniae ATCC 700603 after 24 hrs by tecan plate reader analysis; format: functional; settings: Klebsiella pneumoniae, 700603, 24 h; how it was run: as §1
Staphylococcus aureus [17] = assay: Induction of membrane depolarization in Staphylococcus aureus ATCC 33591 assessed as increase in fluorescence intensity measured upto 28 mins by DiSC3 staining based fluorescence spectroscopic technique; format: functional, organism-based; how it was run: as §4
Staphylococcus aureus [18] = assay: Antibacterial activity against vancomycin-resistant Staphylococcus aureus clinical isolate 4 after 24 hrs by tecan plate reader analysis; format: functional; settings: clinical isolate 4, 24 h; how it was run: as §2
Acinetobacter baumannii = assay: Antibacterial activity against Acinetobacter baumannii MTCC 1425 after 24 hrs by tecan plate reader analysis; format: functional; settings: MTCC 1425, 24 h; how it was run: as §1
Staphylococcus aureus [19] = assay: Antibacterial activity against methicillin-resistant Staphylococcus aureus ATCC 33591 after 24 hrs by tecan plate reader analysis; format: functional; settings: ATCC 33591, 24 h; how it was run: as §2
Staphylococcus aureus [20] = assay: Bactericidal activity against planktonic phase of methicillin-resistant Staphylococcus aureus R3545 assessed as bacterial killing at 32 ug/ml incubated for 1 hr followed by plating on agar plate for 24 hrs by time-kill kinetic assay relative to control; format: functional; how it was run: as §5

Q: Which selectivity ratio [1] does the source give for `CCCCCCCCNC(=O)C[N+](C)(CCO)CCCCCC[N+](C)(CCO)CC(=O)NCCCCCCCC.[Br-].[Br-]` (stereo unspecified) here?
A: Its selectivity ratio is 22.

Q: What about the MIC (Escherichia coli) of the same compound?
A: The MIC was 4 to 8 µg/mL.

Q: And the MIC (Staphylococcus aureus [2])?
A: Its MIC is 1 to 2 µg/mL.

Q: And the Activity (Staphylococcus aureus [3])?
A: The Activity was “Dose-dependent effect”.

Q: What about the MIC (Staphylococcus aureus [4]) of the same compound?
A: Its MIC is 2 µg/mL.

Q: What about the Activity (Staphylococcus aureus [5]) of the same compound?
A: Its Activity is “Dose-dependent effect”.

Q: And the selectivity ratio [6]?
A: The selectivity ratio was 22.

Q: And the Activity (Staphylococcus aureus [7])?
A: Its Activity is 5.6 log10CFU/ml.

Q: What about the selectivity ratio [8] of the same compound?
A: The selectivity ratio was 22.

Q: What about the MIC (Pseudomonas aeruginosa) of the same compound?
A: The MIC was 16 µg/mL.

Q: And the MIC (Staphylococcus aureus [9])?
A: Its MIC is 1 µg/mL.

Q: And the Activity (Staphylococcus aureus [10])?
A: The Activity was “Dose-dependent effect”.

Q: What about the MIC (Staphylococcus aureus [11]) of the same compound?
A: Its MIC is 4 µg/mL.

Q: And the Activity (Staphylococcus aureus [12])?
A: The Activity was 5.4 log10CFU/ml.

Q: And the selectivity ratio [13]?
A: The selectivity ratio was 222.

Q: What about the HC50 at 1 h [14] of the same compound?
A: The HC50 at 1 h was 222 µg/mL.

Q: What about the EC50 (MDCK) of the same compound?
A: The EC50 was 45 µg/mL.

Q: What about the Activity (Staphylococcus aureus [15]) of the same compound?
A: The Activity was 100%.

Q: What about the selectivity ratio [16] of the same compound?
A: The selectivity ratio was 22.

Q: What about the EC50 (A549) of the same compound?
A: The EC50 was 44 µg/mL.

Q: What about the MIC (Klebsiella pneumoniae) of the same compound?
A: The MIC was 32 µg/mL.

Q: And the Activity (Staphylococcus aureus [17])?
A: Its Activity is “Dose-dependent effect”.

Q: And the MIC (Staphylococcus aureus [18])?
A: Its MIC is 2 µg/mL.

Q: What about the MIC (Acinetobacter baumannii) of the same compound?
A: Its MIC is 16 µg/mL.

Q: What about the MIC (Staphylococcus aureus [19]) of the same compound?
A: Its MIC is 1 to 2 µg/mL.

Q: And the Activity (Staphylococcus aureus [20])?
A: The Activity was 100%.
